From ChEMBL document CHEMBL4433227, “Enhancing the ligand efficiency of anti-HIV compounds targeting frameshift-stimulating RNA” (Bioorg Med Chem, 2019)
pIC50, pKd: −log10 of the molar value. Active and inactive are the calls of the source. No cut-off for these calls is given here.

What was measured:
[1] = system: Human immunodeficiency virus 1; experiment: Binding affinity to HIV-1 FSS RNA assessed as dissociation rate constant by SPR assay
How it was run: (§1)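 Compounds injected in HBS at 80 μL/min for 1 min, at least two injections per concentration. Each curve fit to a 1:1 Langmuir model, using the two lowest fittable concentrations. Kinetic constants averaged.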

[2] = system: Human immunodeficiency virus 1; experiment: Binding affinity to HIV-1 FSS RNA assessed as association rate constant by SPR assay; how it was run: as §1
[3] = system: Human immunodeficiency virus 1; experiment: Antiviral activity against HIV1 3B infected in human MT2 cells assessed as reduction in p24 Gag protein production at 25 uM on day 6 post infection by ELISA relative to control; format: functional; set-up: scale not given: the % may be the effect or the level left
[4] = (§2) Competitive binding affinity to HIV-1 FSS RNA assessed as dissociation constant in presence of bulk yeast tRNA by SPR assay; set-up: species or system Human immunodeficiency virus 1
[5] = Binding affinity to HIV-1 FSS RNA assessed as dissociation constant by SPR assay; set-up: species or system Human immunodeficiency virus 1; how it was run: as §1
[6] = system: Human immunodeficiency virus; experiment: Antiviral activity against pseudotyped HIV assessed as reduction in viral production; format: functional, organism-based
[7] = system: Human immunodeficiency virus; experiment: Binding affinity to HIV frameshift-stimulating RNA assessed as upregulation of HIV p160 Gag-pol protein expression by Western blot analysis
[8] = system: Human immunodeficiency virus; experiment: Antiviral activity against pseudotyped HIV assessed as reduction in viral infectivity; format: functional, organism-based
[9] = system: Human immunodeficiency virus 1; experiment: Antiviral activity against patient derived multidrug resistant HIV1 AD.MDR01; format: functional, organism-based
[10] = system: Human immunodeficiency virus 1; experiment: Antiviral activity against HIV1 3B; format: functional, organism-based
[11] = system: Human immunodeficiency virus 1; experiment: Antiviral activity against HIV1 3B infected in human MT2 cells assessed as reduction in p24 Gag protein production on day 6 post infection by ELISA; format: functional, organism-based; details: Human immunodeficiency virus 1, 3B, MT2, 144 h
[12] = Cytotoxicity against human HEK293FT cells assessed as reduction in viability at < 40 uM after 24 hrs by WST1 assay; format: cell-based
How it was run: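 HEK293FT cells, 2.5×10^4/well in triplicate, grown in DMEM with 10% FBS and 1% pen-strep at 37 °C. After 4 h adherence, compound dilutions added for 24 h. WST-1 then added for 1 h and the signal read on a plate reader. Mitochondrial activity taken as the metabolic read-out.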

[13] = system: Human immunodeficiency virus 1; experiment: as §2
[14] = system: Human immunodeficiency virus 1; experiment: Binding affinity to HIV-1 FSS RNA at 2 uM dialyzed up to 36 hrs by HPLC analysis
How it was run: (§3)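 RNAs refolded at 2.5 μM in PBS with 1 mM EDTA (25 °C, 90 °C, then 27 °C). Tubes (3500 MWCO) held 200 μL of RNA, in duplicate, with an RNA-free control tube. Dialysis against 2.0 μM compound in PBS for 36 h. Compound concentration inside the tubes measured by HPLC.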

[15] = species: Homo sapiens; experiment: Binding affinity to human IRF5 RNA at 2 uM dialyzed up to 36 hrs by HPLC analysis; how it was run: as §3
[16] = species: Homo sapiens; experiment: Binding affinity to human BDNF RNA at 2 uM dialyzed up to 36 hrs by HPLC analysis; how it was run: as §3

Compound	Kdiss [1]	Ka [2]	Activity [3] [%]	pKd [4]	pKd [5]	other results
CCc1nc2ccccc2cc1C(=O)N(C)[C@@H](CCn1cc(C[C@@H](C(=O)N2C[C@H](O)C[C@H]2C(=O)N(C)[C@@H](Cc2ccccc2)C(=O)NCCCN)N(C)C(=O)c2cc3ccccc3nc2CC)nn1)C(=O)N1C[C@H](O)C[C@H]1C(=O)N(C)[C@@H](Cc1ccccc1)C(=O)NCCCN	6.8 ×10⁻³ /s	1.49 ×10⁴ /M.s	63	6.36	6.23	–
CCc1nc2cc3ccccc3cc2cc1C(=O)N(C)[C@@H](CCn1cc(C[C@@H](C(=O)N2CCC[C@H]2C(=O)N(C)[C@@H](Cc2ccccc2)C(=O)NCCCN)N(C)C(=O)c2cc3cc4ccccc4cc3nc2CC)nn1)C(=O)N1CCC[C@H]1C(=O)N(C)[C@@H](Cc1ccccc1)C(=O)NCCCN	3 ×10⁻³ /s	1.9 ×10⁵ /M.s	–	6.89	7.80	Activity [6]: Active; Activity [7]: Dose-dependent effect; Activity [8]: Active; Activity [9]: Active; Activity [10]: Active; pIC50 [11]: 5.31
CCc1nc2cc3ccccc3cc2cc1C(=O)N[C@@H](C/C=C\C[C@H](NC(=O)c1cc2cc3ccccc3cc2nc1CC)C(=O)N1CCC[C@H]1C(=O)N[C@@H](Cc1ccccc1)C(=O)NCCCN)C(=O)N1CCC[C@H]1C(=O)N[C@@H](Cc1ccccc1)C(=O)NCCCN	–	–	–	–	6.99	Activity [6]: Active; Activity [7]: Dose-dependent effect; Activity [8]: Active
CCc1nc2ccccc2cc1C(=O)N(C)[C@@H](CCn1cc(C[C@@H](C(=O)N2CCC[C@H]2C(=O)N(C)[C@@H](Cc2ccccc2)C(=O)NCCCN)N(C)C(=O)c2cc3ccccc3nc2CC)nn1)C(=O)N1CCC[C@H]1C(=O)N(C)[C@@H](Cc1ccccc1)C(=O)NCCCN	2.37 ×10⁻² /s	6.49 ×10⁴ /M.s	63	6.88	6.30	Activity [12]: Toxic
NC[C@@H]1O[C@H](O[C@H]2[C@@H](O)[C@H](O[C@@H]3[C@@H](O)[C@H](N)C[C@H](N)[C@H]3O[C@H]3O[C@H](CN)[C@@H](O)[C@H](O)[C@H]3N)O[C@@H]2CO)[C@H](N)[C@@H](O)[C@@H]1O [FRAMYCETIN]	–	–	–	–	3.11	Activity [13]: inactive
CN(C(=O)c1cnc2ccccc2c1)[C@@H](CCn1cc(C[C@@H](C(=O)N2CCC[C@H]2C(=O)N(C)[C@@H](Cc2ccccc2)C(=O)NCCCN)N(C)C(=O)c2cnc3ccccc3c2)nn1)C(=O)N1CCC[C@H]1C(=O)N(C)[C@@H](Cc1ccccc1)C(=O)NCCCN	2.26 ×10⁻³ /s	5.66 ×10⁴ /M.s	63	6.91	7.21	Activity [14]: Active; Activity [15]: Active; Activity [16]: Active
CN(C(=O)c1cnc2ccccc2c1)[C@@H](CCn1cc(C[C@@H](C(=O)N2C[C@H](O)C[C@H]2C(=O)N(C)[C@@H](Cc2ccccc2)C(=O)NCCCN)N(C)C(=O)c2cnc3ccccc3c2)nn1)C(=O)N1C[C@H](O)C[C@H]1C(=O)N(C)[C@@H](Cc1ccccc1)C(=O)NCCCN	5.42 ×10⁻³ /s	6.74 ×10⁴ /M.s	63	6.74	6.96	–
CN(C(=O)c1cnc2ccccc2c1)[C@@H](CCn1cc(C[C@@H](C(=O)N2C[C@H](O)C[C@H]2C(=O)N(C)[C@@H](Cc2ccccc2)C(N)=O)N(C)C(=O)c2cnc3ccccc3c2)nn1)C(=O)N1C[C@H](O)C[C@H]1C(=O)N(C)[C@@H](Cc1ccccc1)C(N)=O	5.41 ×10⁻³ /s	4.09 ×10³ /M.s	–	–	5.83	–
CCc1nc2ccccc2cc1C(=O)N(C)[C@@H](CCn1cc(C[C@@H](C(=O)N2CCC[C@H]2C(=O)N(C)[C@@H](Cc2ccccc2)C(N)=O)N(C)C(=O)c2cc3ccccc3nc2CC)nn1)C(=O)N1CCC[C@H]1C(=O)N(C)[C@@H](Cc1ccccc1)C(N)=O	2.07 ×10⁻² /s	1.69 ×10³ /M.s	–	4.77	4.71	–
